# According to ChEMBL document CHEMBL1121743, “Synthesis and antibacterial activity of 1-(arylamino)-1H-pyrroles and 4-(1H-pyrrol-1-ylimino)-2,5-cyclohexadienes” (1981):
# Calls of active or inactive are those of the source. No cut-off for these calls is given here.
# Tests used:
# Proteus mirabilis [1] = assay: Minimum inhibitory dilution of medicated rat urine tested in vitro for antibacterial activity against Proteus mirabilis; Less than 1:2; assay type: functional
# Proteus mirabilis [2] = assay: In vitro minimum inhibitory concentration against Proteus mirabilis; assay type: functional
# How it was run: (§1)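 Compounds were dissolved in water, or in water with the minimum DMSO needed to keep them in solution, and tested by an established dilution method. A ">" prefix means the DMSO solvent blank was inhibitory at that level.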
# Staphylococcus aureus [3] = assay: In vitro minimum inhibitory concentration against Staphylococcus aureus; assay type: functional; how it was run: as §1
# Staphylococcus aureus [4] = assay: Minimum inhibitory dilution of medicated rat urine tested in vitro for antibacterial activity against Staphylococcus aureus; Equal to 1:4; assay type: functional
# Staphylococcus aureus [5] = assay: Minimum inhibitory dilution of medicated rat urine tested in vitro for antibacterial activity against Staphylococcus aureus; Less than 1:2; assay type: functional
# Proteus mirabilis [6] = assay: Minimum inhibitory dilution of medicated rat urine tested in vitro for antibacterial activity against Proteus mirabilis; Equal to 1:192; assay type: functional
# Staphylococcus aureus [7] = assay: Minimum inhibitory dilution of medicated rat urine tested in vitro for antibacterial activity against Staphylococcus aureus; Equal to 1:128; assay type: functional
# Proteus mirabilis [8] = assay: Minimum inhibitory dilution of medicated rat urine tested in vitro for antibacterial activity against Proteus mirabilis; Equal to 1:16; assay type: functional
# Staphylococcus aureus [9] = assay: Minimum inhibitory dilution of medicated rat urine tested in vitro for antibacterial activity against Staphylococcus aureus; Equal to 1:32; assay type: functional
# Mus musculus [10] = assay: Antitubercular activity (100 mg/kg) in the 31-day murine mice model; assay type: functional
# How it was run: (§2)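 Female Swiss mice (14–16 g), 10 per treated group and 20 infected controls, were infected i.v. with 0.1 mL of a 2 mg/mL M. tuberculosis H37Rv suspension. Oral dosing was in 0.5 mL 1.0% gum tragacanth, starting day 3 post-infection, twice daily, 5 days/week for 4 weeks. Percent survival was recorded at day 31; active meant survival consistently >80%.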
# Mus musculus [11] = assay: Antitubercular activity (12.5 mg/kg) in the 31-day murine mice model; assay type: functional; how it was run: as §2
# Mus musculus [12] = assay: Antitubercular activity (25 mg/kg) in the 31-day murine mice model; assay type: functional; how it was run: as §2
# Mus musculus [13] = assay: Antitubercular activity (3.1 mg/kg) in the 31-day murine mice model; assay type: functional; how it was run: as §2
# Mus musculus [14] = assay: Antitubercular activity (50 mg/kg) in the 31-day murine mice model; assay type: functional; how it was run: as §2
# Mus musculus [15] = assay: Antitubercular activity (6.25 mg/kg) in the 31-day murine mice model; assay type: functional; how it was run: as §2
# Staphylococcus aureus [16] = assay: Minimum inhibitory dilution of medicated rat urine tested in vitro for antibacterial activity against Staphylococcus aureus; Equal to 1:16; assay type: functional
# Mus musculus [17] = assay: Antitubercular activity (100 mg/kg) in the 31-day murine mice model; NA=Not active; assay type: functional, organism-based; how it was run: as §2
# Mus musculus [18] = assay: Antitubercular activity (12.5 mg/kg) in the 31-day murine mice model; NA=Not active; assay type: functional, organism-based; how it was run: as §2
# Mus musculus [19] = assay: Antitubercular activity (25 mg/kg) in the 31-day murine mice model; NA=Not active; assay type: functional, organism-based; how it was run: as §2
# Mus musculus [20] = assay: Antitubercular activity (3.1 mg/kg) in the 31-day murine mice model; NA=Not active; assay type: functional, organism-based; how it was run: as §2
# Mus musculus [21] = assay: Antitubercular activity (50 mg/kg) in the 31-day murine mice model; NA=Not active; assay type: functional, organism-based; how it was run: as §2
# Mus musculus [22] = assay: Antitubercular activity (6.25 mg/kg) in the 31-day murine mice model; NA=Not active; assay type: functional, organism-based; how it was run: as §2
# Staphylococcus aureus [23] = assay: Minimum inhibitory dilution of medicated rat urine tested in vitro for antibacterial activity against Staphylococcus aureus; Equal to 1:2; assay type: functional
# Staphylococcus aureus [24] = assay: Minimum inhibitory dilution of medicated rat urine tested in vitro for antibacterial activity against Staphylococcus aureus; Equal to 1:8; assay type: functional
# Proteus mirabilis [25] = assay: Minimum inhibitory dilution of medicated rat urine tested in vitro for antibacterial activity against Proteus mirabilis; Equals to 1:16; assay type: functional
# Staphylococcus aureus [26] = assay: Minimum inhibitory dilution of medicated rat urine tested in vitro for antibacterial activity against Staphylococcus aureus; Equal to 1:64; assay type: functional
# Proteus mirabilis [27] = assay: Minimum inhibitory dilution of medicated rat urine tested in vitro for antibacterial activity against Proteus mirabilis; Equal to 1:32; assay type: functional
# Proteus mirabilis [28] = assay: Minimum inhibitory dilution of medicated rat urine tested in vitro for antibacterial activity against Proteus mirabilis; Equal to 1:128; assay type: functional
# How it was run: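 Female Sprague-Dawley rats (160–200 g), in groups of three, got 50 mg/kg orally in 1.0% gum tragacanth (1 mL/100 g), with a second 50 mg/kg dose 8 h later. Pooled 24-h urine was centrifuged, ultrafiltered and stored at −20 °C. It was serially diluted twofold in tryptose phosphate broth with inoculum (18-h culture at OD 0.1, then 1:250) and incubated 18 h at 37 °C. MID is the highest dilution without visible growth.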
# Proteus mirabilis [29] = assay: Minimum inhibitory dilution of medicated rat urine tested in vitro for antibacterial activity against Proteus mirabilis; Equal to 1:4; assay type: functional
# Mus musculus [30] = assay: Antitubercular activity (100 mg/kg) in the 31-day murine model; assay type: functional; how it was run: as §2
# Mus musculus [31] = assay: Antitubercular activity (12.5 mg/kg) in the 31-day murine model; assay type: functional; how it was run: as §2
# Mus musculus [32] = assay: Antitubercular activity (25 mg/kg) in the 31-day murine model; assay type: functional; how it was run: as §2
# Mus musculus [33] = assay: Antitubercular activity (50 mg/kg) in the 31-day murine model; assay type: functional; how it was run: as §2
# Proteus mirabilis [34] = assay: Minimum inhibitory dilution of medicated rat urine tested in vitro for antibacterial activity against Proteus mirabilis; Equal to 1:8; assay type: functional
# [35] = Proteus mirabilis, read-out: MIC
# [36] = Staphylococcus aureus, read-out: MIC
Compound,MID (Proteus mirabilis [1]),MIC (Proteus mirabilis [2]; [35]) [µg/mL],MIC (Staphylococcus aureus [3]; [36]) [µg/mL],MID (Staphylococcus aureus [5]),further results
Oc1ccc(Nn2cccc2)c2ccccc12,< 0.5,62.5,≤ 7.8,,MID (Staphylococcus aureus [4]): 0.25
C1=CC(=Nn2cccc2)C=CC1=Nc1ccccc1,<0.5,> 62.5,> 62.5,<0.5,
c1ccc(Nn2cccc2)cc1,,> 125,250,,MID (Proteus mirabilis [6]): 0.005208; MID (Staphylococcus aureus [7]): 0.00781
Oc1ccc(Nn2cccc2)c(Cl)c1,0.5,> 125,62.5,<0.5,
COc1ccc(Nn2cccc2)cc1,,> 125,> 125,,MID (Proteus mirabilis [8]): 0.0625; MID (Staphylococcus aureus [9]): 0.03125
C1=CC(=Nn2cccc2)C=CC1=Nn1cccc1,,> 62.5,> 125,,Survival (Mus musculus [10]): 100%; Survival (Mus musculus [11]): 100%; Survival (Mus musculus [12]): 100%; Survival (Mus musculus [13]): 10%; Survival (Mus musculus [14]): 100%; Survival (Mus musculus [15]): 80%; MID (Proteus mirabilis [8]): 0.0625; MID (Staphylococcus aureus [16]): 0.0625
CN(C)C1=CC(=O)C=C/C1=N/n1cccc1,<0.5,> 125,62.5,<0.5,
Cc1ccc(C(=O)Oc2ccc(Nn3cccc3)cc2)cc1,< 0.5,> 250,> 250,,Survival (Mus musculus [17]): inactive; Survival (Mus musculus [18]): inactive; Survival (Mus musculus [19]): inactive; Survival (Mus musculus [20]): inactive; Survival (Mus musculus [21]): inactive; Survival (Mus musculus [22]): inactive; MID (Staphylococcus aureus [4]): 0.25
O=C1C=C/C(=N/n2cccc2)C(Cl)=C1,<0.5,> 125,31.3,<0.5,
O=C1C=C/C(=N/n2cccc2)c2ccccc21,<0.5,> 62.5,31.3,,MID (Staphylococcus aureus [23]): 0.5
Oc1ccc(Nn2cccc2)cc1O,<0.5,62.5,≤ 7.8,,MID (Staphylococcus aureus [24]): 0.125
Cc1ccc(C)n1Nc1ccc(O)cc1,<0.5,15.6,≤ 7.8,,MID (Staphylococcus aureus [4]): 0.25
c1ccn(Nc2ccc(Nn3cccc3)cc2)c1,<0.5,> 250,125,<0.5,Survival (Mus musculus [10]): 0%; Survival (Mus musculus [11]): 0%; Survival (Mus musculus [12]): 40%; Survival (Mus musculus [14]): 0%; Survival (Mus musculus [15]): 0%
CN(c1ccc(O)cc1)n1cccc1,<0.5,> 250,125,<0.5,
Cc1ccc(C)n1N=C1C=CC(=O)C=C1,<0.5,62.5,≤ 7.8,,MID (Staphylococcus aureus [23]): 0.5
[N-]=[N+]=NC1=CC(=O)C=C/C1=N/n1cccc1,<0.5,> 250,125,<0.5,
NNC(=O)c1ccncc1 [ISONIAZID],,,,,Survival (Mus musculus [11]): 100%; Survival (Mus musculus [13]): 100%; Survival (Mus musculus [15]): 100%
Oc1ccc(Nn2cccc2)cc1,,31.3,≤ 7.8,,Survival (Mus musculus [11]): 100%; Survival (Mus musculus [13]): 0%; Survival (Mus musculus [15]): 100%; MID (Proteus mirabilis [25]): 0.0625; MID (Staphylococcus aureus [26]): 0.01562

Compound,MID (Proteus mirabilis [1]),MIC (Proteus mirabilis [2]; [35]) [µg/mL],MIC (Staphylococcus aureus [3]; [36]) [µg/mL],MID (Staphylococcus aureus [5]),further results
C1=CC(=Nn2cccc2)C=CC1=Nn1cccc1 [AZAROLE],,,,,Survival (Mus musculus [11]): 80%; Survival (Mus musculus [13]): 70%; Survival (Mus musculus [15]): 100%; MID (Proteus mirabilis [27]): 0.03125; MIC (Proteus mirabilis [2]): >125 µg/mL; MIC (Staphylococcus aureus [3]): >62.5 µg/mL; MID (Staphylococcus aureus [24]): 0.125
CCn1cc(C(=O)O)c(=O)c2ccc(C)nc21 [NALIDIXIC ACID],,15.6,62.5,,MID (Proteus mirabilis [28]): 0.00781; MID (Staphylococcus aureus [16]): 0.0625
Oc1cccc(Nn2cccc2)c1,<0.5,500,62.5,<0.5,
CC(=O)Oc1ccc(Nn2cccc2)cc1,<0.5,> 62.5,> 62.5,,MID (Staphylococcus aureus [16]): 0.0625
O=C1CN(/N=C/c2ccc([N+](=O)[O-])o2)C(=O)N1 [NITROFURANTOIN],,> 62.5,15.6,,MID (Staphylococcus aureus [9]): 0.03125
Oc1ccccc1Nn1cccc1,<0.5,15.6,≤ 7.8,<0.5,
CC1=CC(=Nn2cccc2)C=C(C)C1=O,<0.5,> 125,31.3,,MID (Staphylococcus aureus [4]): 0.25
O=C1C=CC(=Nn2cccc2)C=C1,,62.5,≤ 7.8,,Survival (Mus musculus [11]): 100%; Survival (Mus musculus [12]): 100%; Survival (Mus musculus [13]): 0%; Survival (Mus musculus [14]): 100%; Survival (Mus musculus [15]): 100%; MID (Proteus mirabilis [29]): 0.25; MID (Staphylococcus aureus [9]): 0.03125
CC[C@@H](CO)NCCN[C@@H](CC)CO [ETHAMBUTOL],,,,,Survival (Mus musculus [30]): 100%; Survival (Mus musculus [31]): 0%; Survival (Mus musculus [32]): 30%; Survival (Mus musculus [33]): 90%
CC(=O)Oc1ccc(N(C(C)=O)n2cccc2)cc1,<0.5,> 125,> 250,,Survival (Mus musculus [17]): inactive; Survival (Mus musculus [18]): inactive; Survival (Mus musculus [19]): inactive; Survival (Mus musculus [20]): inactive; Survival (Mus musculus [21]): inactive; Survival (Mus musculus [22]): inactive; MID (Staphylococcus aureus [23]): 0.5
CC(C)(C)C1=CC(=Nn2cccc2)C=C(C(C)(C)C)C1=O,<0.5,> 62.5,> 62.5,<0.5,
CC1=CC(=N/n2cccc2)/C=CC/1=N/n1cccc1,<0.5,> 62.5,> 62.5,<0.5,
O=Nc1ccc(Nn2cccc2)cc1,<0.5,250,125,<0.5,
O=C(O)c1cccn1Nc1ccc(O)cc1,,500,500,,MID (Proteus mirabilis [34]): 0.125; MID (Staphylococcus aureus [16]): 0.0625
Cc1ccc(C(=O)Oc2ccc(N(C(=O)c3ccc(C)cc3)n3cccc3)cc2)cc1,<0.5,> 62.5,125,<0.5,Survival (Mus musculus [17]): inactive; Survival (Mus musculus [18]): inactive; Survival (Mus musculus [19]): inactive; Survival (Mus musculus [20]): inactive; Survival (Mus musculus [21]): inactive; Survival (Mus musculus [22]): inactive
c1ccc(Nc2ccc(Nn3cccc3)cc2)cc1,<0.5,> 250,31.3,<0.5,
O=C(N[C@H](CO)[C@H](O)c1ccc([N+](=O)[O-])cc1)C(Cl)Cl [CHLORAMPHENICOL],,> 62.5,3.9,,MID (Proteus mirabilis [34]): 0.125; MID (Staphylococcus aureus [16]): 0.0625
NC1=CC(=O)C=C/C1=N/n1cccc1,,125,15.6,,MID (Proteus mirabilis [29]): 0.25; MID (Staphylococcus aureus [23]): 0.5
